Experimental data reported in ChEMBL document CHEMBL5724801, “EUbOPEN Chemogenomics Library - Multiplex” (2024).
Where “and” joins values, the source holds several entries; their conditions need not be identical. Identical values can stand only once.

How the values were obtained:
HEK-293T = test: Multiplex assay against HEK293T; format: toxicity, cell-based; conditions: human
Summary of the method: (§1)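 Hoechst33342, BioTracker Green Microtubule Cytoskeleton Dye, MitoTracker Red and Annexin V Alexa Fluor 680 were added to live cells at seeding, and imaging on a CQ1 microscope at 37°C and 5% CO2 followed compound addition. Gating by CellPathfinder machine learning separated cells into Hoechst high-intensity objects or normal cells, then normal cells into healthy, pyknosed or fragmented nuclei, then pyknosed cells into mitotic or apoptotic. Per cents of healthy-nucleus cells are reported for the tubulin, mitochondrial-mass and membrane-permeability phenotypes.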

U2OS = test: Multiplex assay against U2OS; format: toxicity, cell-based; conditions: human; summary of the method: as §1
[1] = 12 h, 1 µM, compound concentration 1 uM
[2] = 12 h, 10 µM, compound concentration 10 uM
[3] = 24 h, 1 µM, compound concentration 1 uM
[4] = 24 h, 10 µM, compound concentration 10 uM
[5] = 48 h, 1 µM, compound concentration 1 uM
[6] = 48 h, 10 µM, compound concentration 10 uM

## CCCCC1=NC2(CCCC2)C(=O)N1Cc1ccc(-c2ccccc2-c2nnn[nH]2)cc1 [IRBESARTAN]
HEK-293T; [1]
  Population Apoptotic (%): 24% and 28%
  Population Fragmented Nuclei (%): 9% and 8%
  Population Healthy Nuclei (%): 79% and 78%
  Population Hoechst High Intensity Objects (%): 9% and 4%
  Population Membrane Permeable-Phenotype (%): 0%
  Population Mitochondria Different-Phenotype (%): 34% and 63%
  Population Mitotic Cells (%): 75% and 71%
  Population Normal (%): 91% and 95%
  Population Pyknosed Nuclei (%): 10% and 12%
  Population Tubulin-Different-Phenotype (%): 17% and 20%
  Total Cell Count: 500 and 353
HEK-293T; [2]
  Population Apoptotic (%): 50% and 56%
  Population Fragmented Nuclei (%): 7% and 6%
  Population Healthy Nuclei (%): 70% and 78%
  Population Hoechst High Intensity Objects (%): 5% and 13%
  Population Membrane Permeable-Phenotype (%): 2% and 0%
  Population Mitochondria Different-Phenotype (%): 46% and 66%
  Population Mitotic Cells (%): 50% and 43%
  Population Normal (%): 94% and 86%
  Population Pyknosed Nuclei (%): 22% and 15%
  Population Tubulin-Different-Phenotype (%): 50% and 33%
  Total Cell Count: 219 and 351
HEK-293T; [3]
  Population Apoptotic (%): 31% and 34%
  Population Fragmented Nuclei (%): 9%
  Population Healthy Nuclei (%): 79% and 80%
  Population Hoechst High Intensity Objects (%): 4% and 7%
  Population Membrane Permeable-Phenotype (%): 0%
  Population Mitochondria Different-Phenotype (%): 24% and 45%
  Population Mitotic Cells (%): 68% and 65%
  Population Normal (%): 95% and 92%
  Population Pyknosed Nuclei (%): 10% and 9%
  Population Tubulin-Different-Phenotype (%): 15% and 14%
  Total Cell Count: 625 and 456
HEK-293T; [4]
  Population Apoptotic (%): 27% and 41%
  Population Fragmented Nuclei (%): 6% and 11%
  Population Healthy Nuclei (%): 77%
  Population Hoechst High Intensity Objects (%): 3% and 10%
  Population Membrane Permeable-Phenotype (%): 1% and 0%
  Population Mitochondria Different-Phenotype (%): 37% and 49%
  Population Mitotic Cells (%): 72% and 58%
  Population Normal (%): 96% and 89%
  Population Pyknosed Nuclei (%): 15% and 11%
  Population Tubulin-Different-Phenotype (%): 32% and 22%
  Total Cell Count: 287 and 434
HEK-293T; [5]
  Population Apoptotic (%): 29% and 23%
  Population Fragmented Nuclei (%): 11% and 9%
  Population Healthy Nuclei (%): 81% and 84%
  Population Hoechst High Intensity Objects (%): 3% and 2%
  Population Membrane Permeable-Phenotype (%): 0% and 1%
  Population Mitochondria Different-Phenotype (%): 21% and 19%
  Population Mitotic Cells (%): 70% and 76%
  Population Normal (%): 96% and 97%
  Population Pyknosed Nuclei (%): 7% and 6%
  Population Tubulin-Different-Phenotype (%): 15% and 8%
  Total Cell Count: 958 and 705
HEK-293T; [6]
  Population Apoptotic (%): 25% and 46%
  Population Fragmented Nuclei (%): 15% and 12%
  Population Healthy Nuclei (%): 75% and 80%
  Population Hoechst High Intensity Objects (%): 1% and 3%
  Population Membrane Permeable-Phenotype (%): 0%
  Population Mitochondria Different-Phenotype (%): 21% and 26%
  Population Mitotic Cells (%): 75% and 53%
  Population Normal (%): 98% and 96%
  Population Pyknosed Nuclei (%): 9% and 6%
  Population Tubulin-Different-Phenotype (%): 15%
  Total Cell Count: 473 and 684
U2OS; [1]
  Population Apoptotic (%): 83% and 77%
  Population Fragmented Nuclei (%): 25% and 9%
  Population Healthy Nuclei (%): 66% and 82%
  Population Hoechst High Intensity Objects (%): 2% and 0%
  Population Membrane Permeable-Phenotype (%): 5% and 11%
  Population Mitochondria Different-Phenotype (%): 1%
  Population Mitotic Cells (%): 16% and 22%
  Population Normal (%): 97% and 99%
  Population Pyknosed Nuclei (%): 7%
  Population Tubulin-Different-Phenotype (%): 1% and 8%
  Total Cell Count: 233 and 124
U2OS; [2]
  Population Apoptotic (%): 91% and 100%
  Population Fragmented Nuclei (%): 22% and 18%
  Population Healthy Nuclei (%): 68% and 74%
  Population Hoechst High Intensity Objects (%): 2% and 0%
  Population Membrane Permeable-Phenotype (%): 4% and 8%
  Population Mitochondria Different-Phenotype (%): 3% and 6%
  Population Mitotic Cells (%): 8% and 0%
  Population Normal (%): 97% and 100%
  Population Pyknosed Nuclei (%): 9% and 8%
  Population Tubulin-Different-Phenotype (%): 2% and 8%
  Total Cell Count: 254 and 100
U2OS; [3]
  Population Apoptotic (%): 70% and 66%
  Population Fragmented Nuclei (%): 23% and 12%
  Population Healthy Nuclei (%): 69% and 76%
  Population Hoechst High Intensity Objects (%): 3% and 2%
  Population Membrane Permeable-Phenotype (%): 6% and 9%
  Population Mitochondria Different-Phenotype (%): 3% and 2%
  Population Mitotic Cells (%): 29% and 33%
  Population Normal (%): 96% and 97%
  Population Pyknosed Nuclei (%): 7% and 10%
  Population Tubulin-Different-Phenotype (%): 3% and 4%
